Measurements taken from ChEMBL document CHEMBL4130469, “C-Methylated Flavonoid Glycosides from Pentarhizidium orientale Rhizomes and Their Inhibitory Effects on the H1N1 Influenza Virus” (J Nat Prod, 2017).

Legend:
[1] = Inhibition of neuraminidase activity in H9N2 A/chicken/Korea/01210/2001 infected in MDCK cells using 4-MU-NANA as substrate pretreated for 30 mins followed by substrate addition measured after 2 hrs by fluorescence assay; format: cell-based, H9N2 subtype; details: Influenza A virus, A/chicken/Korea/01210/2001, MDCK
Influenza A virus = assay: Antiviral activity against Influenza A virus (A/PR/8/34 (H1N1)) infected in MDCK cells assessed as reduction in virus-induced cytopathic effect after 3 days by MTT assay; format: functional, organism-based; details: A/Puerto Rico/8/1934(H1N1), 72 h
Procedure, shortened: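 MDCK cells grown in DMEM with 10% FBS at 37 °C and 5% CO2, seeded at 1 × 10^5 cells/well, and cultured 24 h. Infected 2 h in DMEM with 0.15 μg/mL trypsin and 5 μg/mL BSA, then given DMEM with 10 μg/mL trypsin and a range of compound concentrations, in triplicate. After 3 days, MTT (2 mg/mL) added for 4 h at 37 °C; formazan dissolved in DMSO, A550 read; EC50.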

[2] = Cytotoxicity against MDCK cells after 2 days by MTT assay; format: cell-based, Canis lupus familiaris; details: dog
Procedure, shortened: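 Uninfected MDCK cells seeded at 1 × 10^5 cells/well and grown 24 h. Washed with PBS, then exposed to graded compound concentrations in fresh DMEM, each in triplicate, for 2 days. Viability by MTT (2 mg/mL), 4 h further incubation; CC50.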

[3] = molecular target: Neuraminidase (Influenza A virus (A/Puerto Rico/8/1934(H1N1)), UniProt P03468); assay: Inhibition of neuraminidase activity in Influenza A virus (A/PR/8/34 (H1N1)) infected in MDCK cells using 4-MU-NANA as substrate pretreated for 30 mins followed by substrate addition measured after 2 hrs by fluorescence assay; format: cell-based
Sequence of Neuraminidase (Influenza A virus (A/Puerto Rico/8/1934(H1N1)), UniProt P03468) (P03468 whole entry): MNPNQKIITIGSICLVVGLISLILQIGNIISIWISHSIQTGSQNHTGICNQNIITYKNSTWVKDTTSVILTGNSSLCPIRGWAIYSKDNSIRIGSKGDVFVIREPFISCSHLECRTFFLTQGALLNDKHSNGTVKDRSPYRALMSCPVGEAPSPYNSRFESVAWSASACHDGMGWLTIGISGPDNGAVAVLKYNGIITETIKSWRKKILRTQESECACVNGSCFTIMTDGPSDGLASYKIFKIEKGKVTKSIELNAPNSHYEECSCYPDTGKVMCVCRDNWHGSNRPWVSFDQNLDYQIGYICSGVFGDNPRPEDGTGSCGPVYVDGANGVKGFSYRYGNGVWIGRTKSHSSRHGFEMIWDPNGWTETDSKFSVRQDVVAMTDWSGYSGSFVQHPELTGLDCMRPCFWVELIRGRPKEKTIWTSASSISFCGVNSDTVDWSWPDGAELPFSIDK

Row | SMILES | IC50 [1] | EC50 (Influenza A virus) | CC50 at 48 h [2] | IC50 [3]
1 | Cc1c(O)c(C)c2c(c1O)C(=O)C[C@@H](c1ccccc1O)O2 | 24.1 µM | 22.9 µM | > 100 µM | 23.9 µM
2 | COc1ccc(O)c([C@@H]2CC(=O)c3c(O)c(C)c(O)c(C)c3O2)c1 | 24.6 µM | 23 µM | > 100 µM | 24.5 µM
3 | COc1ccc([C@@H]2CC(=O)c3c(O)c(C)c(O)c(C)c3O2)cc1 | 27.2 µM | 26.9 µM | > 100 µM | 25.2 µM
4 | COc1cc(O)cc([C@@H]2CC(=O)c3c(O)c(C)c(O)c(C)c3O2)c1 | 23.1 µM | 21.4 µM | > 100 µM | 24.4 µM
5 | Cc1c(O)c(C)c2c(c1O)C(=O)C[C@@H](c1ccccc1)O2 [DEMETHOXYMATTEUCINOL] | 31.3 µM | 30.7 µM | 77.6 µM | 30.3 µM
6 | CCOC(=O)C1=C[C@@H](OC(CC)CC)[C@H](NC(C)=O)[C@@H](N)C1 [OSELTAMIVIR] | 0.0191 µM | 0.6 µM | – | –
